Molecules are shown by their SMILES. Activity calls are given as the source filed them. The calls are words filed in the database; no cut-off is given here.

Data set [1] concerns NCI-H292. Description: Synergistic antiproliferative activity against human NCI-H292 cells assessed as combination index at ED50 measured after 72 hrs in presence of erlotinib by celltiter-glo assay. The class given is functional.
Data set [2] has as its system SK-OV-3. The data set can be described thus: Synergistic antiproliferative activity against human SK-OV-3 cells assessed as combination index at ED75 measured after 72 hrs in presence of lapatinib by celltiter-glo assay. The class given is functional.
A further data set deals with MDA-MB-468. Description: Antiproliferative activity against human MDA-MB-468 cells assessed as reduction in cell proliferation measured after 72 hrs by celltiter-glo assay. The following applies: MDA-MB-468, 72 h. The class given is functional, cell-based. In outline:
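Cells in RPMI 1640 with 10% heat-inactivated FBS at 37°C and 5% CO₂ were seeded at 2 to 3 × 10³ per well. […] Growth was read as cellular ATP by CellTiter-Glo.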

The test system of data set [3] is NCI-H460. The data set can be described thus: Antiproliferative activity against human NCI-H460 cells assessed as reduction in cell proliferation measured after 72 hrs by celltiter-glo assay. It counts as functional, cell-based. The note with it: NCI-H460, 72 h.
The subject of a further data set is HCC1954. The data set can be described thus: Synergistic antiproliferative activity against human HCC1954 cells assessed as combination index at ED90 measured after 96 hrs in presence of lapatinib by celltiter-glo assay. It counts as functional.
For another data set, the system named is HCC70. Description: Synergistic antiproliferative activity against human HCC70 cells assessed as combination index at ED75 treated 24 hrs prior to lapatinib and measured after 72 hrs by celltiter-glo assay. It counts as functional. The following applies: time 96 hrs.
The subject of data set [4] is SK-OV-3. Description: Synergistic antiproliferative activity against human SK-OV-3 cells assessed as combination index at ED90 measured after 72 hrs in presence of lapatinib by celltiter-glo assay. It counts as functional.
A further data set relates to SK-BR-3. Description: Synergistic antiproliferative activity against human SK-BR-3 cells assessed as combination index at ED50 measured after 72 hrs in presence of lapatinib by celltiter-glo assay. The class given is functional.
The subject of data set [5] is NCI-H460. The data set can be described thus: Synergistic antiproliferative activity against human NCI-H460 cells assessed as combination index at ED90 measured after 72 hrs in presence of 5-FU by celltiter-glo assay. The class given is functional.
Data set [6] in a line: Effect on total S6 protein expression in human HCC70 cells at 1 umol/L measured after 3 to 24 hrs in presence of lapatinib by Western blot analysis. The class given is toxicity, cell-based. The following applies: hcc70, 1 µM, time 3-24 hrs, dose 1 µmol/L. In a few lines:
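HCC70 cells at ~70% confluence were exposed to 1 µmol/L MK-2206, 10 µmol/L lapatinib, or both for 0, 3, 6, 12 or 24 h. Cells were lysed in Tris-HCl pH 7.5/NaCl/1% Triton X-100 with protease and phosphatase inhibitors. Lysates were run on SDS-PAGE and immunoblotted.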

Data set [7] concerns the target RAC-alpha serine/threonine-protein kinase (Homo sapiens) (UniProt P31749). The data set can be described thus: Inhibition of AKT phosphorylation at S473 residue in human NCI-H661 cells at 3 umol/L measured after 4 to 24 hrs in presence of gemcitabine by MSD assay. The note with it: time 4-24 hrs.
Data set [8] concerns NCI-H460. The data set can be described thus: Antitumor activity against human NCI-H460 cells xenografted in CD1 nude mouse assessed as reduction in tumor volume at 120 mg/kg, po administered 3 times per week for 2 weeks in presence of carboplatin by caliper method. It counts as functional, organism-based. In outline:
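NCI-H460 cells were injected s.c. in Matrigel/PBS into CD1-nude mice (female in the carboplatin study). Mice were randomized at 0.2 cm³, n = 5. Carboplatin was given at 50 mg/kg or gemcitabine at 100 mg/kg, i.v. in saline, on days 0 and 7. MK-2206 (30% Captisol) was given at 120 mg/kg po on days 0, 2, 4, 7, 9, 11. Tumors measured by caliper twice weekly.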

For data set [9], the target named is RAC-alpha serine/threonine-protein kinase (Homo sapiens) (UniProt P31749). Description: Inhibition of AKT in human A-431 cells assessed as reduction in GSK3alpha/beta phosphorylation at S21/S9 residues at 5 umol/L measured after 5 hrs in presence of erlotinib by Western blot analysis. It counts as cell-based. The note with it: dose 5.0 µmol/L. In a few lines:
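Cells were lysed in Tris-HCl pH 7.5, 150 mM NaCl, 1% Triton X-100 with protease and phosphatase inhibitors. Lysates were run on SDS-PAGE, transferred to nitrocellulose and probed with phospho-specific antibodies.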

In the next data set the test system is NCI-H441. The data set can be described thus: Induction of apoptosis in human NCI-H441 cells assessed as fold induction of capsase-3/7 activity measured after 24 to 48 hrs in presence of carboplatin by caspase-glo 3/7 assay. The class given is functional. The following applies: time 24-48 hrs.
The subject of data set [10] is NCI-H292. The data set can be described thus: Synergistic antiproliferative activity against human NCI-H292 cells assessed as combination index at ED90 measured after 72 hrs in presence of erlotinib by celltiter-glo assay. The class given is functional.
In a further data set the test system is Calu-6. Description: Synergistic antiproliferative activity against human Calu-6 cells assessed as combination index at ED50 measured after 72 hrs in presence of erlotinib by celltiter-glo assay. The class given is functional. In a few lines:
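Cells grown in RPMI 1640 with 10% heat-inactivated FBS at 37°C, 5% CO₂. Seeded at 2 to 3 × 10³ per well; drugs added 24 h later. […] Viability read as cellular ATP by CellTiter-Glo. CI calculated by Chou–Talalay from median-effect plots at ED50, ED75 and ED90.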

Data set [11] in a line: Toxicity in human NCI-H292 cells xenografted CD-1 mouse assessed as death at 360 mg/kg, po administered once a week for 2 weeks starting 2 hrs post-erlotinib treatment and measured during compound dosing. The class given is organism-based. The following applies: in vivo, 336 h. In outline:
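NCI-H292 cells in 50% Matrigel/PBS injected s.c. into flank of female CD1-nude mice; dosing began after 2 wk at mean tumour 0.2 cm³, n = 5/group. […] Body weight and signs monitored; treatment ended day 16.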

Data set [12] concerns A2780. Description: Induction of apoptosis in human A2780 cells assessed as increase in caspase-3/7 activity measured after 48 hrs in presence of carboplatin by caspase-glo 3/7 assay. The class given is functional, cell-based. The following applies: dose 0.0625-1 µM.
Another data set relates to PC-3. Description: Antitumor activity against human PC-3 cells xenografted in CD1 nude mouse assessed as tumor growth inhibition at 120 mg/kg, po administered 3 times per week for 2 weeks starting 24 hrs post docetaxel treatment and measured during compound dosing by caliper method. It counts as functional, organism-based. In outline: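 Male CD1-nude mice received s.c. PC-3 cells and were treated from day 25 after implant, at 0.2 cm³, n = 5. Docetaxel (0.73% ethanol in saline) was given at 5 mg/kg i.v. on day 0. MK-2206 (30% Captisol) was given at 120 mg/kg po on days 1, 3, 5, 8, 10, 12. Caliper volume twice weekly.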

A further data set has as its system NCI-H23. Description: Synergistic antiproliferative activity against human NCI-H23 cells assessed as combination index at ED50 measured after 72 hrs in presence of erlotinib by celltiter-glo assay. The class given is functional.
In data set [13] the test system is A2780. The data set can be described thus: Synergistic antiproliferative activity against human A2780 cells assessed as combination index at ED75 measured after 72 hrs in presence of camptothecin by celltiter-glo assay. It counts as functional. In outline:
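Cells were seeded at 2–3 × 10³ per well in RPMI 1640 with 10% FBS. At 24 h, MK-2206 and the partner drug were added simultaneously at constant concentration ratios spanning each agent's IC₅₀, for 72 h. Growth was read as cellular ATP by CellTiter-Glo. CI was taken from median-effect plots of each agent alone and in combination (Chou–Talalay), at ED₅₀, ED₇₅ and ED₉₀.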

RAC-alpha serine/threonine-protein kinase (Homo sapiens), sequence (P31749 whole entry): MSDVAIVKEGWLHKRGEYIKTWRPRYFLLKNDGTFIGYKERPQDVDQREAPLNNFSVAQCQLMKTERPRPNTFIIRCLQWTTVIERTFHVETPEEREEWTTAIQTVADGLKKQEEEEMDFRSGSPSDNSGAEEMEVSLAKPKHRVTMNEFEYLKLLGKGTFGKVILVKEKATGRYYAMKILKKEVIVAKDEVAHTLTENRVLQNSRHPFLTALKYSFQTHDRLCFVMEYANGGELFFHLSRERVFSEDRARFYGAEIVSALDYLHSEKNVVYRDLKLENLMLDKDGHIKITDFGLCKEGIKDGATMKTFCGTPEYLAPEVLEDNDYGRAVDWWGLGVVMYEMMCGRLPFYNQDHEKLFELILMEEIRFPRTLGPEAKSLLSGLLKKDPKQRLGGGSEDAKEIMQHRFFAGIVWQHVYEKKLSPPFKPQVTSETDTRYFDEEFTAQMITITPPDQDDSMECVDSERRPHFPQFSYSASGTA

For `Cl.NC1(c2ccc(-c3nc4ccn5c(=O)[nH]nc5c4cc3-c3ccccc3)cc2)CCC1`, the CI50 with NCI-H292 [1] was determined as 0.44; in the data set with SK-BR-3, 0.43; in the data set on Calu-6, 0.49; in the data set with NCI-H23, 0.32. Moreover, the CI75 was 0.13 with SK-OV-3 [2], 0.18 in the data set on HCC70 and 0.4 in the data set on A2780 [13]. For the same compound, the results for the IC50 in the data set with MDA-MB-468 and in the data set with NCI-H460 [3] were 2.6 µM and 3.4 µM, respectively. Also, the CI90 is given as 0.18 in the data set on HCC1954, 0.25 with SK-OV-3 [4], 0.54 in the data set with NCI-H460 [5] and 0.28 in the data set with NCI-H292 [10]. Besides, the results for the Activity entry (in [6]; in [11]; with A2780 [12]) were “Toxic”, “Non-Toxic” and “Dose-Dependent Effect”, respectively. For the same compound, the inhibition result in [7] and in data set [9] was “Active” throughout. Also, in the data set on NCI-H460 [8], the result was Active. The “fold change (FC)” value in the data set with NCI-H441 is listed as 2.3. The TGI result with PC-3 was “Active”.

Values taken from ChEMBL document CHEMBL5705892, “MK-2206, an allosteric Akt inhibitor, enhances antitumor efficacy by standard chemotherapeutic agents or molecular targeted drugs in vitro and in vivo” (Mol Cancer Ther, 2010).
